Hits are enriched below; roughly 1.5% of the tested compounds scored in any of these assays.
NR2E3 ag-1: NR2E3 agonists in two-hybrid cells, primary screen, cell-based, luminescence, CHO-S, Gal4-NCOR/VP16-NR2E3; Photoreceptor-specific nuclear receptor (Homo sapiens), Q9Y5X4; luciferase; inhibition of corepressor binding, % at 3.98 µM; hit rate 0.35% among 360,000;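 active = inhibition above the mean of all tested compounds plus 3 SD, cut at about 70% in these data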;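 also: 0% = DMSO with NR2E3 transfected cells and 100% = cells lacking NR2E3 construct; higher means lower luciferase signal from less NR2E3 corepressor binding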
NR2E3 ag-2: inhibitors of NR2E3-RetCOR corepressor binding, primary screen, NR2E3 agonist project, biochemical, TR-FRET, GST-NR2E3, biotin-RetCOR | Photoreceptor-specific nuclear receptor (Homo sapiens), Q9Y5X4 | 1536-well | inhibition of corepressor binding, % at 4.78 µM | hit rate 0.12% among 320,000;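 active = percent inhibition above the cutoff of mean plus 3 SD of all tested compounds, set per screening campaign, cut at about 20% in these data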;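 also: 0% = DMSO wells and 100% = biotin wells as full block of FRET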
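Material: NR2E3–RetCOR corepressor complex | Quantity: 1.35 nM GST-tagged NR2E3 final | Schedule: 5 h at 4 °C | Replication: Singlicate compound wells | Reagent: RetCOR corepressor, biotinylated, 7 nM | Controls: Biotin wells as high control, 0.6% DMSO wells as low control | Signal: TR-FRET, Eu(K)-anti-GST donor, streptavidin-D2 acceptor, ex 340, em 617/671 nm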
GalR3 antagonist: GalR3 antagonists in HEK293 cells, primary screen, cell-based, fluorescence readout; HEK293 GalR3-CNG cAMP membrane potential fluorescence; galR3 body fused to GalR1 C-terminus; AID 651719, 2012; hit rate 0.44% among 360,000; inhibition, % at 3 µM; Galanin receptor type 3 (Homo sapiens), O60755;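 active = inhibition above the screen-wide average plus 3 SD, cut at about 13% in these data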;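 also: forskolin and galanin both at EC90 stimulate the cells; cAMP rise reported by CNG channel membrane potential dye signal; 0% = forskolin plus galanin with DMSO and 100% = forskolin alone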
Target sequence (O60755 1-299 limits assumed): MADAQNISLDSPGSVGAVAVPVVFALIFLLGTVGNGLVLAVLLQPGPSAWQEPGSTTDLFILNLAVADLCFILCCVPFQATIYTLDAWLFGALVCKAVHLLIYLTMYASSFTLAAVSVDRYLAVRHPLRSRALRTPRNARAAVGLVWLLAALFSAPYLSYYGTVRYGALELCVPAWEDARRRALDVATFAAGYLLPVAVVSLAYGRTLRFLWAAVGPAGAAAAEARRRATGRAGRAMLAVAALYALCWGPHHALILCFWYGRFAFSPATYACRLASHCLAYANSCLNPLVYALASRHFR
697 NFkB inh: inhibitors of PMA/ionomycin-induced NF-kB reporter, 697 cells, primary screen, B-cell NF-kB inhibitor project, cell-based, luminescence, uHTS. 697 B-cell NF-kB luciferase reporter, 16 h. inhibition, % at 4 µM. hit rate 0.33% among 330,000; in the data active = inhibition above about 35%
JMJD2C inh: inhibitors of GASC-1 histone demethylase, primary screen, biochemical, fluorescence, DELFIA europium; Lysine-specific demethylase 4C (Homo sapiens), Q9H3R0; inhibition, % at 2.35 µM; hit rate 0.069% among 330,000; AID 2099, 2009; GST-JMJD2C(1-420) H3K9me3 demethylation;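 active = more than half of a compound's replicate wells show inhibition beyond 50%, single wells judged on their own value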;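 also: signal counts dimethyl H3K9 product captured on neutravidin plate; 0% = median of DMSO wells and 100% = 0.3 times that DMSO median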
Target sequence (Q9H3R0 1-420 limits assumed): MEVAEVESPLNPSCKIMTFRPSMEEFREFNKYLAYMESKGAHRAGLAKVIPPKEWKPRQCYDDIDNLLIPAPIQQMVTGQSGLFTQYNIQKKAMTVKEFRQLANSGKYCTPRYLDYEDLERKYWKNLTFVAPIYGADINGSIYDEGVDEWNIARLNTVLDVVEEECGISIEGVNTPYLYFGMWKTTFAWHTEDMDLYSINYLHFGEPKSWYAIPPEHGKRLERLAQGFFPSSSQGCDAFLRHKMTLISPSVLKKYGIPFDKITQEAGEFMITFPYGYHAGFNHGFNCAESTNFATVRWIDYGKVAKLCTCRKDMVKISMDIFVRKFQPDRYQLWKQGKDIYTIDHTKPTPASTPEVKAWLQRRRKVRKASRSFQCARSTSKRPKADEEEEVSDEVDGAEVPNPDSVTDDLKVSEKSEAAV
Jurkat NFkB inh: inhibitors of induced NF-kB luciferase reporter, primary screen, TCR NF-kB activation inhibitor project, cell-based, luminescence, uHTS; inhibition, % at 4 µM; Jurkat, PMA/ionomycin-induced NF-kB luciferase reporter; AID 435003, 2010; hit rate 0.53% among 330,000; in the data active = inhibition above about 50%
GalR3 conf: GalR3 antagonist hit confirmation, cell-based, fluorescence, triplicate | shares compounds with GalR3 antagonist | HEK293 GalR3 CNG cAMP biosensor, membrane potential fluorescence; galR3 fused to GalR1 carboxy tail; challenged with forskolin and galanin at EC90 | inhibition, % at 3 µM | hit rate 59% among 1,600 | AID 652245, 2013;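 active = inhibition above the primary screen's cutoff, the mean inhibition of all screened compounds plus 3 SD, cut at about 13% in these data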;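 also: 0% = forskolin plus galanin and 100% = forskolin alone with DMSO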
CNG parental: nonspecific cAMP agonists in parental HEK-CNG cells, counter-screen for GalR3 antagonist project, cell-based, fluorescence, high throughput | shares compounds with GalR3 antagonist | HEK293-CNG parental cells, cAMP membrane potential fluorescence; normalised: DMSO wells 0%, forskolin wells 100% | activation, % at 3 µM | hit rate 10% among 1,600 | AID 652268, 2013; in the data active = activation above about 1.3%
An asterisk follows results filed as active; ? = inconclusive; / = no result shown.

SMILES | NR2E3 ag-1 | NR2E3 ag-2 | GalR3 antagonist | 697 NFkB inh | JMJD2C inh | Jurkat NFkB inh | GalR3 conf | CNG parental
Cc1cc(=O)[nH]c2ccc(S(=O)(=O)NC3CCCCC3)cc12 | -11 | 2 | 13* | 28 | -2 | -26 | 38* | 0
CCOC(=O)Cn1ccc(-c2ccccc2)c(C#N)c1=O | -20 | -2 | -4 | 24 | -4 | 3 | / | /
Cn1ncc(C#N)c1NC(=O)C1CC(c2ccc(Cl)c(Cl)c2)=NO1 (configuration not stated) | 0 | 0 | -8 | 1 | ? | -6 | / | /
CCOC(=O)N1CCN(C(=O)c2ccccc2N(Cc2ccccc2)S(=O)(=O)c2ccccc2)CC1 | -12 | 4 | -5 | 19 | 7 | 14 | / | /
Cc1cc(S(=O)(=O)N2CCCCC2CCNC(=O)C(=O)NCC2CCCO2)ccc1F (configuration not stated) | 4 | -1 | -5 | 4 | -4 | -6 | / | /
CCS(=O)c1ccccc1C(=O)OCC(=O)Nc1cccc(S(=O)(=O)N2CCCCC2)c1 (configuration not stated) | -3 | -1 | 92* | -23 | -15 | 3 | 96* | 0
CCNC(=O)c1ccc(NC(=O)CC2SC(N3CCCCC3)=NC2=O)cc1 (configuration not stated) | -27 | 0 | 16* | 22 | 8 | -9 | 6 | 0
CCN1C(=O)[C@@H]2[C@@H](c3ccc(-c4ccc(Cl)c(Cl)c4)c(OC)c3)N3CCCC[C@@]3(C(=O)OC)[C@@H]2C1=O | 4 | 3 | 13* | -4 | -5 | 16 | -7 | 1.9*
COCCn1c(=O)[nH]c(=O)c2c1nc(-c1cc(Br)c3c(c1)OCO3)n2Cc1ccccc1 | -25 | 0 | 15* | 12 | -33 | 3 | 16* | 0
C=C(C)[C@@H]1CC=C(CN2CCC(N3CCC(C(=O)N4CCCC4)CC3)CC2)CC1 | 3 | 4 | 20* | 6 | 4 | 45 | 3 | 4.4*
O=C(CSC1=Nc2ccccc2C2CC=NN12)Nc1ccc2c(c1)OCO2 (configuration not stated) | -49 | / | 20* | / | / | / | 10 | 0
CCOC(=O)C1CCN(C(=O)c2ccc(OCC(=O)Nc3cccc(C(F)(F)F)c3)c(OC)c2)CC1 | 9 | 6 | 92* | -32 | -28 | 48 | 107* | 0
Cc1cc([N+](=O)[O-])nn1CC(=O)N(C)C1CCCCC1 | -32 | 2 | -8 | 15 | 9 | 1 | / | /
CCN(CC(=O)Nc1ccc(NC(C)=O)cc1)CC(=O)Nc1ccccc1C(=O)c1ccccc1 | -18 | 2 | 17* | -1 | 13 | 2 | 4 | 0
O=S(=O)(c1ccccc1)N1CCC(O)(CSc2ccc(F)cc2)CC1 | 16 | 2 | 72* | -17 | 12 | 11 | 44* | -1
Cc1ccc2c(c1)N(C)/C(=C/c1cccc[n+]1CCO)S2 | -14 | 1 | -9 | -17 | -5 | 33 | / | /
COc1ccc(/C=N\NC(=O)c2ccccc2F)cc1COc1ccc(F)cc1 | -21 | 2 | -4 | -17 | -19 | 25 | / | /
Cc1cc(Br)cn2c(Cc3cccc(Cl)c3)c(-c3ccco3)nc12 | -53 | / | 40* | / | / | / | 41* | 0
C1CSC2(N1)C1CC3CC(C1)CC2C3 (configuration not stated) | -23 | -4 | 3 | 15 | -1 | 21 | / | /
CCOC(=O)N1CCC2(CC1)C(C#N)=C(N)OC1=C2C(=O)CC(C)C1 (configuration not stated) | 7 | 0 | -3 | 5 | 12 | -10 | / | /
COc1cccc(NC(=O)c2ccc(CN3CCc4ccccc4C3)cc2)c1 | -18 | 4 | 46* | -17 | 5 | 39 | 102* | 0
CCOC(=O)c1ccc(NC(=O)c2ccc(CN3CCOCC3)cc2)cc1 | -9 | 0 | 94* | -40 | 13 | 48 | 110* | 0
CC(C)c1ccc(NC(=O)NCc2cccnc2)cc1 | 5 | 3 | -1 | 7 | -56 | -18 | / | /
CCCN1C(=O)c2[nH]nc(-c3cc(Cl)c(C)cc3O)c2C1c1ccc(O)c(OC)c1 (configuration not stated) | -27 | -1 | 20* | 6 | -22 | -6 | 4 | 0
O=[N+]([O-])c1ccc(N2CCN(Cc3ccccc3)CC2)nc1 | -36 | 1 | -5 | -2 | -10 | 14 | / | /
SMILES | NR2E3 ag-1 | NR2E3 ag-2 | GalR3 antagonist | 697 NFkB inh | JMJD2C inh | Jurkat NFkB inh | GalR3 conf | CNG parental
N#Cc1cccc(S(=O)(=O)N2CCN(c3ccnc4cc(Cl)ccc34)CC2)c1 | 1 | 3 | -4 | 26 | -6 | 34 | / | /
CC(=O)c1ccc(S(=O)c2ccccc2)cc1 (configuration not stated) | -3 | -2 | -3 | 8 | 24 | 1 | / | /
CCCCOc1ccc(S(=O)(=O)NNC(=O)c2cc3ccccc3o2)cc1 | 36 | -2 | -3 | -26 | 9 | 18 | / | /
COc1ccc(/C=C2/SC(=S)N(CCCC(=O)Nc3ccccc3C(=O)O)C2=O)cc1 | 24 | 2 | -9 | 32 | 159 | 18 | / | /
CCC(=O)c1ccc(OCC(=O)Nc2cccc(S(=O)(=O)N3CCCCCC3)c2)cc1 | -5 | / | 98* | -29 | / | 34 | 97* | -1
c1cc2c(cc1CN1CCN(C3CCCCCC3)CC1)OCO2 | -10 | 1 | -11 | -9 | -2 | -25 | / | /
Nc1nnc(SCC(=O)NCCNC(=O)CSc2nnc(N)s2)s1 | -24 | 7 | -4 | -12 | -16 | 15 | / | /
O=C(Cn1ccccc1=S)c1ccc(Cl)c(Cl)c1 | -21 | 0 | -1 | 14 | -4 | -11 | / | /
Cc1ccc2c(c1)[nH]c1c(=O)n(Cc3ccccn3)cnc12 | -5 | 4 | -1 | -14 | -7 | -20 | / | /
COC(=O)c1[nH]c2c(c1C)C(=O)CCC2 | -17 | 0 | -1 | -5 | 4 | 8 | / | /
CC(C)CC1(C)NC(=O)N(CC(=O)Nc2cccc(S(=O)(=O)N(C)c3ccccc3)c2)C1=O (configuration not stated) | -23 | 5 | 14* | 24 | -5 | -15 | 57* | 0
Nc1cc(-c2cccc(Br)c2)nn1Cc1ccccc1 | -7 | -2 | -4 | -23 | -3 | -2 | / | /
